Test results from ChEMBL document CHEMBL5614466, “Discovery of a Series of Macrocycles as Potent Inhibitors of Leishmania Infantum” (J Med Chem, 2024).
Activity calls are given as the source filed them. The rule behind the calls is not given here.

Key:
[1] = Cytotoxicity against human MRC5 cells; format: toxicity, cell-based
[2] = Cytotoxicity against mouse Peritoneal macrophage; format: toxicity, cell-based; settings: peritoneal macrophages
[3] = system: Trypanosoma brucei rhodesiense; experiment: Antitrypanosomal activity against axenic culture of Trypanosoma brucei rhodesiense infected in human MRC-5 SV2 cells assessed as reduction in parasite growth incubated for 72 hrs by resazurin reagent based fluorescence analysis; format: functional, organism-based
How it was run: (§1)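 Trypomastigotes were grown axenically in culture medium. Growth reduction was determined by the previously reported method, with and without added inhibitor.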

Trypanosoma brucei = experiment: Antitrypanosomal activity against axenic culture of Trypanosoma brucei Squib 427 infected in human MRC-5 SV2 cells assessed as reduction in parasite growth incubated for 72 hrs by resazurin reagent based fluorescence analysis; format: functional, organism-based; how it was run: as §1

Row | Compound | CC50 [1] | CC50 [2] | Activity [3] | Activity (Trypanosoma brucei)
1 | CC(C)(C)OC(=O)N[C@H]1Cc2ccc(cc2)Oc2ccc(cc2)C(=O)CNC(=O)[C@H](Cc2ccccc2)NC1=O | > 64 µM | > 64 µM | – | –
2 | CC(C)(C)OC(=O)N[C@H]1Cc2ccc(cc2)Oc2ccc(cc2NC(=O)c2ccccn2)C(=O)CNC(=O)[C@H](c2ccccc2)NC1=O | – | – | Active | inactive
3 | CC(C)(C)OC(=O)N[C@H]1Cc2ccc(cc2)Oc2ccc(cc2NC(=O)c2ccccn2)CCNC(=O)[C@H](Cc2ccccc2)NC1=O | – | > 64 µM | Active | inactive
4 | CC(C)(C)OC(=O)N[C@H]1Cc2ccc(cc2)Oc2ccc(cc2NC(=O)c2ccccn2)C(=O)CNC(=O)[C@@H](Cc2ccccc2)NC1=O | – | – | Active | inactive
5 | CC(C)(C)C(=O)N[C@H]1Cc2ccc(cc2)Oc2ccc(cc2NC(=O)c2ccccn2)C(=O)CNC(=O)[C@H](Cc2ccccc2)NC1=O | – | – | Active | inactive
6 | C[C@@H]1NC(=O)[C@@H](NC(=O)OC(C)(C)C)Cc2ccc(cc2)Oc2ccc(cc2NC(=O)c2ccccn2)C(=O)CNC1=O | – | – | Active | inactive
7 | COc1ccc(C[C@H](NC(=O)OC(C)(C)C)C(=O)N[C@@H](Cc2ccccc2)C(=O)NCC(=O)c2cccc(NC(=O)c3ccccn3)c2)cc1 | – | – | Active | inactive
8 | CC(=O)N[C@H]1Cc2ccc(cc2)Oc2ccc(cc2NC(=O)c2ccccn2)C(=O)CNC(=O)[C@H](Cc2ccccc2)NC1=O | – | – | Active | inactive
9 | CC(C)(C)OC(=O)N[C@H]1Cc2ccc(cc2)Oc2ccc(cc2NC(=O)c2ccccn2)C(=O)CNC(=O)[C@H](Cc2ccccc2)NC1=O | > 64 µM | – | – | –
10 | CC(C)(C)OC(=O)N[C@H]1CCc2ccc(cc2)Oc2ccc(cc2NC(=O)c2ccccn2)C(=O)CNC(=O)[C@H](Cc2ccccc2)NC1=O | – | – | Active | inactive
11 | CC(=O)Nc1cc2ccc1Oc1ccc(cc1)C[C@H](NC(=O)OC(C)(C)C)C(=O)N[C@@H](Cc1ccccc1)C(=O)NCC2=O | > 64 µM | – | – | –
12 | CC(C)C[C@@H]1NC(=O)[C@@H](NC(=O)OC(C)(C)C)Cc2ccc(cc2)Oc2ccc(cc2NC(=O)c2ccccn2)C(=O)CNC1=O | – | – | Active | inactive
